Here are results for 25 compounds from ChEMBL document CHEMBL4425094, “Novel Benzo[a]quinolizidine Analogs Induce Cancer Cell Death through Paraptosis and Apoptosis” (J Med Chem, 2016).

In one experiment the test system is MDA-MB-231. Description: Cytotoxicity against human MDA-MB-231 cells assessed as cell growth inhibition after 24 hrs by MTT assay. It counts as functional, cell-based. As to conditions: MDA-MB-231, 24 h. Summed up:
(§1)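 Cells seeded 24 h in RPMI 1640 + 10% FBS. RWPE-1 was kept in K-SFM with bovine pituitary extract and EGF. Cells then exposed to compounds for 24 h at 37 °C, 5% CO2, with DMSO vehicle and docetaxel as positive control. MTT added for 4 h, absorbance read at 570 nm. Triplicate runs, IC50 reported as mean of three experiments.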

In a further experiment the test system is HeLa. The experiment in a line: Cytotoxicity against human HeLa cells assessed as cell growth inhibition after 24 hrs by MTT assay. It counts as functional, cell-based. In a few lines:
as §1

Another experiment deals with K562. The experiment in a line: Cytotoxicity against human K562 cells assessed as cell growth inhibition after 24 hrs by MTT assay. It counts as functional, cell-based. As to conditions: K562, 24 h. Summed up: as §1
A further experiment concerns PC-3. The experiment in a line: Cytotoxicity against human PC3 cells assessed as cell growth inhibition after 24 hrs by MTT assay. It counts as functional, cell-based. The conditions noted are these: PC-3, 24 h. In a few lines: as §1
Another experiment deals with DU-145. The experiment in a line: Cytotoxicity against human DU145 cells assessed as cell growth inhibition after 24 hrs by MTT assay. It is filed as functional, cell-based. The conditions noted are these: DU-145, 24 h. In a few lines:
as §1

A further experiment deals with MCF7. The experiment in a line: Cytotoxicity against human MCF7 cells assessed as cell growth inhibition after 24 hrs by MTT assay. As to conditions: MCF7, 24 h. It is filed as functional, cell-based. In a few lines:
as §1

A further experiment deals with RWPE-1. The experiment in a line: Cytotoxicity against human RWPE1 cells assessed as cell growth inhibition after 24 hrs by MTT assay. It counts as cell-based. The conditions noted are these: RWPE-1, 24 h. Summed up:
as §1

On to `CC[C@@H]1CC(=O)C[C@H]2c3cc(OCc4ccccc4)c(OCc4ccccc4)cc3CCN12` (relative stereo), for which the IC50 with MDA-MB-231, in the experiment with HeLa, in the experiment on K562, in the experiment with PC-3, with DU-145 and in the experiment on MCF7 was > 20 µM each time. The IC50 in the experiment on RWPE-1 is > 20 µM.

Take `C[C@@H]1CC(=O)C[C@H]2c3cc(OCc4cc(F)cc(F)c4)c(OCc4cc(F)cc(F)c4)cc3CCN12` (relative stereo): the IC50 in the experiment with MDA-MB-231, in the experiment with HeLa, in the experiment with K562, with PC-3, with DU-145 and in the experiment on MCF7 was > 20 µM throughout. Also, the IC50 in the experiment with RWPE-1 was > 20 µM.

Regarding `O[C@@H]1C[C@@H](c2ccccc2)N2CCc3cc(OCc4ccccc4)c(OCc4ccccc4)cc3[C@@H]2C1`, the IC50 in the experiment on MDA-MB-231 worked out at 11.8 µM; with HeLa, 11.2 µM; in the experiment with K562, 6.96 µM; in the experiment on PC-3, 8.37 µM; in the experiment with DU-145, 12 µM; with MCF7, 20.1 µM. For the same compound, the IC50 with RWPE-1 is 40 to 86.8 µM.

Regarding `C[C@@H]1C[C@@](C)(O)C[C@H]2c3cc(OCc4ccc(Br)cc4)c(OCc4ccc(Br)cc4)cc3CCN12`, the 50% inhibitory concentration (IC50) in the experiment with MDA-MB-231 is 1.2 µM; in the experiment with HeLa, 1.88 µM; in the experiment with K562, 1.79 µM; in the experiment with PC-3 it was 0.79 µM; with DU-145 it was 1.97 µM; with MCF7, 0.84 µM. In the experiment with RWPE-1, the IC50 stood at 2.95 µM.

For `CCCCCCCCCCCCCCCCOc1cc2c(cc1OCCCCCCCCCCCCCCCC)[C@@H]1C[C@@H](O)C[C@@H](C)N1CC2`, the IC50 in the experiment on MDA-MB-231, in the experiment on HeLa, in the experiment with K562, in the experiment with PC-3, with DU-145 and in the experiment with MCF7 was > 20 µM each time. Also, in the experiment on RWPE-1, the IC50 was > 20 µM.

On to `c1ccc(COc2cc3c(cc2OCc2ccccc2)[C@@H]2CCC[C@@H](c4ccccc4)N2CC3)cc1`, for which the IC50 with MDA-MB-231, in the experiment on HeLa, in the experiment with K562, in the experiment on PC-3, with DU-145 and with MCF7 was > 20 µM in each case. The 50% inhibitory concentration (IC50) in the experiment with RWPE-1 is > 20 µM.

As to `COc1cc([C@@H]2C[C@H](O)C[C@H]3c4cc(OCc5ccccc5)c(OCc5ccccc5)cc4CCN23)cc(OC)c1OC`, the IC50 with MDA-MB-231, in the experiment on HeLa, in the experiment with K562, in the experiment with PC-3, with DU-145 and with MCF7 was > 20 µM throughout. Besides, in the experiment with RWPE-1, the IC50 was > 20 µM.

Regarding `COc1ccc([C@@H]2CC(=O)C[C@H]3c4cc(OCc5ccccc5)c(OCc5ccccc5)cc4CCN23)cc1` (relative stereo), the IC50 with MDA-MB-231, with HeLa, in the experiment with K562, with PC-3, in the experiment on DU-145 and in the experiment on MCF7 was > 20 µM each time. The IC50 in the experiment on RWPE-1 is > 20 µM.

`O[C@H]1C[C@@H](c2ccccc2)N2CCc3ccc(OCc4ccccc4)cc3[C@@H]2C1`: the IC50 in the experiment on MDA-MB-231, in the experiment on HeLa, with K562, in the experiment with PC-3, in the experiment with DU-145 and in the experiment with MCF7 was > 20 µM in each case. For the same compound, in the experiment with RWPE-1, the IC50 is > 20 µM.

In the case of `COc1ccc([C@@H]2C[C@H](O)C[C@H]3c4cc(OCc5ccccc5)c(OCc5ccccc5)cc4CCN23)cc1OC`, the IC50 with MDA-MB-231, in the experiment on HeLa, in the experiment with K562, in the experiment on PC-3, with DU-145 and in the experiment on MCF7 was > 20 µM each time. Further, the IC50 in the experiment on RWPE-1 is > 20 µM.

Take `C[C@@H]1C[C@@H](O)C[C@H]2c3cc(OCc4cc(F)cc(F)c4)c(OCc4cc(F)cc(F)c4)cc3CCN12`: the IC50 in the experiment on MDA-MB-231 is 2.11 µM; in the experiment with HeLa, 1.96 µM; with K562 it was 1.89 µM; in the experiment with PC-3 it was 1.35 µM; with DU-145 it was 1.88 µM; in the experiment with MCF7, 1.71 µM. For the same compound, the IC50 in the experiment with RWPE-1 was determined as 4.42 µM.

Regarding `CCCCCCOc1cc2c(cc1OCCCCCC)[C@@H]1C[C@@H](O)C[C@@H](C)N1CC2`, the IC50 with MDA-MB-231, in the experiment with HeLa, with K562, in the experiment with PC-3, with DU-145 and in the experiment on MCF7 was > 20 µM each time. Moreover, the IC50 in the experiment with RWPE-1 was > 20 µM.

For `CCC[C@@H]1CC(=O)C[C@H]2c3cc(OCc4ccccc4)c(OCc4ccccc4)cc3CCN12` (relative stereo), the IC50 in the experiment with MDA-MB-231, with HeLa, in the experiment on K562, in the experiment on PC-3, in the experiment on DU-145 and in the experiment with MCF7 was > 20 µM in each case. For the same compound, the IC50 in the experiment on RWPE-1 is > 20 µM.

With `COc1ccc([C@@H]2C[C@H](O)C[C@H]3c4cc(OCc5cc(C)cc(C)c5)c(OCc5cc(C)cc(C)c5)cc4CCN23)cc1OC`, the IC50 in the experiment on MDA-MB-231, in the experiment with HeLa, with K562, in the experiment on PC-3, in the experiment on DU-145 and in the experiment on MCF7 was > 20 µM in each case. Further, in the experiment on RWPE-1, the IC50 was > 20 µM.

With `C[C@@H]1C[C@@H](O)C[C@H]2c3cc(OCc4ccc(C(C)(C)C)cc4)c(OCc4ccc(C(C)(C)C)cc4)cc3CCN12`, the 50% inhibitory concentration (IC50) is 3.25 µM with MDA-MB-231; 2.06 µM with HeLa; 2.04 µM with K562; 3.79 µM with PC-3; 2.22 µM with DU-145; 0.86 µM with MCF7. Besides, the IC50 in the experiment with RWPE-1 is 1.91 µM.

Regarding `O=C1C[C@@H](c2ccccc2)N2CCc3ccccc3[C@@H]2C1` (relative stereo), the IC50 in the experiment with MDA-MB-231, in the experiment on HeLa, in the experiment on K562, in the experiment on PC-3, in the experiment with DU-145 and with MCF7 was > 20 µM throughout. The IC50 in the experiment with RWPE-1 was > 20 µM.

For the compound `CCCCCCOc1cc2c(cc1OCCCCCC)[C@@H]1CC(=O)C[C@@H](C)N1CC2` (relative stereo), the IC50 with MDA-MB-231, with HeLa, in the experiment with K562, in the experiment on PC-3, in the experiment on DU-145 and with MCF7 was > 20 µM in each case. In addition, the half-maximal inhibitory concentration (IC50) in the experiment with RWPE-1 is > 20 µM.

Take `COc1ccc([C@@H]2C[C@@H](O)C[C@H]3c4cc(OCc5ccccc5)c(OCc5ccccc5)cc4CCN23)cc1`: the IC50 in the experiment with MDA-MB-231, in the experiment with HeLa, in the experiment on K562, in the experiment on PC-3, in the experiment on DU-145 and in the experiment with MCF7 was > 20 µM each time. Also, the IC50 in the experiment with RWPE-1 is > 20 µM.

Take `C[C@@H]1C[C@H](O)C[C@H]2c3cc4c(cc3CCN12)OCO4`: the IC50 in the experiment on MDA-MB-231, in the experiment on HeLa, in the experiment on K562, in the experiment with PC-3, in the experiment with DU-145 and with MCF7 was > 20 µM throughout. For the same compound, the IC50 with RWPE-1 was > 20 µM.

Consider `Cc1cc(C)cc(COc2cc3c(cc2OCc2cc(C)cc(C)c2)CN(C(=O)OC(C)(C)C)CC3)c1`, for which the IC50 in the experiment with MDA-MB-231, in the experiment with HeLa, with K562, in the experiment with PC-3, with DU-145 and in the experiment on MCF7 was > 20 µM in each case. The IC50 in the experiment on RWPE-1 was > 20 µM.

For `O[C@H]1C[C@@H](c2ccc(-c3ccccc3)cc2)N2CCc3cc(OCc4ccccc4)c(OCc4ccccc4)cc3[C@@H]2C1`, the IC50 in the experiment with MDA-MB-231, in the experiment with HeLa, in the experiment on K562, with PC-3, with DU-145 and with MCF7 was > 20 µM each time. Also, in the experiment with RWPE-1, the IC50 is > 20 µM.

As to `CC[C@@H]1C[C@@H](O)C[C@H]2c3cc(OCc4ccccc4)c(OCc4ccccc4)cc3CCN12`, the IC50 with MDA-MB-231 was 2.88 µM; in the experiment on HeLa it was 2.43 µM; in the experiment on K562 it was 1.41 µM; in the experiment with PC-3 it was 2.15 µM; in the experiment on DU-145 it was 1.68 µM; with MCF7 it was 2.79 µM. Moreover, in the experiment with RWPE-1, the IC50 worked out at 2.2 µM.

For `Oc1cc2c(cc1O)[C@@H]1C[C@@H](O)C[C@@H](c3ccccc3)N1CC2`, the IC50 in the experiment on MDA-MB-231, in the experiment on HeLa, in the experiment with K562, in the experiment on PC-3, in the experiment with DU-145 and in the experiment on MCF7 was > 20 µM throughout. Also, the IC50 in the experiment on RWPE-1 is > 20 µM.

As for `O[C@@H]1C[C@@H](c2ccccc2)N2CCc3cc(OCc4ccccc4)ccc3[C@@H]2C1`, the IC50 with MDA-MB-231, with HeLa, with K562, with PC-3, in the experiment with DU-145 and with MCF7 was > 20 µM in each case. In the experiment on RWPE-1, the IC50 is > 20 µM.

In the case of `C[C@@H]1C[C@@H](O)C[C@H]2c3cc(OCc4ccccc4)c(OCc4ccccc4)cc3CCN12`, the IC50 in the experiment with MDA-MB-231 worked out at 1.15 µM; with HeLa, 2.66 µM; with K562, 1.52 µM; with PC-3, 2.81 µM; in the experiment on DU-145, 2.18 µM; in the experiment with MCF7 it was 2.2 µM. In the experiment on RWPE-1, the IC50 came to 1.84 µM.
